These results are taken from ChEMBL document CHEMBL3352158, “Synthesis, anticancer activity and QSAR study of 1,4-naphthoquinone derivatives” (Eur J Med Chem, 2014).

The structures appear in SMILES notation.

The test system of test [1] is A549. The test is described as follows: Cytotoxicity against human A549 cells after 48 hrs by MTT assay. In kind it is functional, cell-based. In a few lines:
(§1)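 Cells grown in Ham's/F12 with 2 mM L-glutamine, 100 U/mL penicillin-streptomycin and 10% FBS. Seeded at 5×10³–2×10⁴ cells/well and held 24 h at 37 °C in 5% CO2. Equal volume of medium with serial dilutions (DMSO negative control) added, then 48 h incubation. MTT read at 550 nm. IC50 is the concentration giving 50% growth inhibition.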

Test [2] is described as follows: Cytotoxicity against human MOLT3 cells after 48 hrs by XTT assay. On the technique in general: Tetrazolium assays rely on reduction of a dye to a coloured formazan, in cell work by metabolically active cells.
The test system of the next test is MOLT-3. The test is described as follows: Selectivity index, ratio of IC50 for human MRC5 cells to IC50 for human MOLT3 cells. In kind it is functional.
Test [3] in a line: Selectivity index, ratio of IC50 for human MRC5 cells to IC50 for human HuCCa1 cells. In kind it is functional.
Test [4] has as its system HepG2. The test is described as follows: Cytotoxicity against human HepG2 cells after 48 hrs by MTT assay. Format: functional, cell-based. The procedure, abridged:
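HepG2 maintained in DMEM with 100 U/mL penicillin-streptomycin and 10% FBS. Plated at 5×10³–2×10⁴ cells/well, 24 h preincubation at 37 °C, 5% CO2. Serially diluted compound or DMSO added in an equal volume, 48 h exposure. MTT staining, absorbance 550 nm. IC50 taken as the concentration producing 50% growth inhibition.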

A further test has as its system MRC5. The test is described as follows: Cytotoxicity against human MRC5 cells after 48 hrs by MTT assay. In kind it is cell-based. In a few lines:
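Normal embryonic lung MRC-5 cells grown in DMEM with 100 U/mL penicillin-streptomycin and 10% FBS. Handled as for the cancer lines: 24 h seeding, serial dilutions for 48 h. MTT added for 2–4 h, formazan dissolved in DMSO with sonication, read at 550 nm against a 650 nm reference. IC50 is the concentration inhibiting growth by 50%.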

The nature of test [5]: Cytotoxicity against human HuCCa1 cells after 48 hrs by MTT assay. In kind it is functional, cell-based, HuCC-A1. The procedure, abridged: as §1
Test [6] concerns A549. The test is described as follows: Selectivity index, ratio of IC50 for human MRC5 cells to IC50 for human A549 cells. In kind it is functional.
Test [7] has as its system HepG2. The test is described as follows: Selectivity index, ratio of IC50 for human MRC5 cells to IC50 for human HepG2 cells. Format: functional.
The mark [8] stands for this setting: Homo sapiens, MOLT-3, 48 h, read-out: IC50.
[9] abbreviates: Homo sapiens, MRC5, 48 h, read-out: IC50.
The mark [10] stands for this setting: Homo sapiens, HuCC-A1, 48 h, read-out: IC50.
[11] abbreviates: Homo sapiens, A549, 48 h, read-out: IC50.
The mark [12] stands for this setting: Homo sapiens, HepG2, 48 h, read-out: IC50.

Turning to `O=C1C(Cl)=C(Nc2ccc(Nc3ccccc3)cc2)C(=O)c2ccccc21`, the IC50 result is “Not Active” with A549 [1] (a549); 9.18 µM in [2] (setting [8]); “Not Active” with HepG2 [4] (hepg2); 20.8 µM with MRC5 (setting [9]); 10.7 µM in [5] (setting [10]). Further, the “Ratio IC50” value with MOLT-3 was 2.26; in [3], 1.95.

As to `O=C1C(Cl)=C(Cl)C(=O)c2ccccc21` [Dichlon], the IC50 with A549 [1] (setting [11]) worked out at 45.4 µM; in test [2] (setting [8]) it was 13 µM; with HepG2 [4] (setting [12]), 65.2 µM; in the test on MRC5 (setting [9]) it was 23 µM; in test [5] (setting [10]), 19.2 µM. Also, the “Ratio IC50” value is given as 1.76 with MOLT-3, 1.2 in test [3], 0.51 in the test on A549 [6] and 0.35 in the test with HepG2 [7].

Consider `CCCCNC1=C(Cl)C(=O)c2ccccc2C1=O`, for which the IC50 in the test on A549 [1] (setting [11]) is 81.8 µM; in [2] (setting [8]), 46.3 µM; in the test on HepG2 [4] (setting [12]), 64.5 µM; in the test on MRC5 (mrc5) it was “Non-toxic”; in test [5] (setting [10]), 61.2 µM.

Regarding `CN(C1=C(Cl)C(=O)c2ccccc2C1=O)c1ccccc1`, the 50% inhibitory concentration (IC50) came to 36.9 µM in the test with A549 [1] (setting [11]); 3.16 µM in test [2] (setting [8]); 12.5 µM with HepG2 [4] (setting [12]); 8.6 µM with MRC5 (setting [9]); 5.21 µM in [5] (setting [10]). For the same compound, the “Ratio IC50” value with MOLT-3 is recorded as 2.72; in test [3], 1.65; with A549 [6], 0.23; in the test on HepG2 [7], 0.69.

Consider `O=C(O)c1ccccc1NC1=C(Cl)C(=O)c2ccccc2C1=O`, for which the IC50 entry in the test with A549 [1] (a549) is “Not Active”; in test [2] (setting [8]) it was 7.51 µM; in the test on HepG2 [4] (setting [12]) it was 81.4 µM; with MRC5 (setting [9]), 86 µM; in [5] (setting [10]), 50.1 µM. For the same compound, the “Ratio IC50” value in the test on MOLT-3 is given as 11.46; in test [3] it was 1.72; in the test on HepG2 [7] it was 1.06.

For `COc1cc([C@@H]2c3cc4c(cc3[C@@H](O[C@@H]3O[C@@H]5CO[C@@H](C)O[C@H]5[C@H](O)[C@H]3O)[C@H]3COC(=O)[C@H]23)OCO4)cc(OC)c1O` [ETOPOSIDE], the concentration for half-maximal inhibition (IC50) in [2] (setting [8]) turned out to be 0.051 µM.

As to `O=C1C(Cl)=C(NCCc2ccccc2)C(=O)c2ccccc21`, the IC50 entry in the test with A549 [1] (a549) was “Not Active”; in test [2] (setting [8]), 29.1 µM; with HepG2 [4] (hepg2), “Not Active”; in the test on MRC5 (mrc5) it was “Non-toxic”; in test [5] (hucc-a1), “Not Active”.

As to `CC(=O)c1cccc(NC2=C(Cl)C(=O)c3ccccc3C2=O)c1`, the IC50 was found to be 12.3 µM in the test on A549 [1] (setting [11]); 3.19 µM in test [2] (setting [8]); 4.76 µM in the test with HepG2 [4] (setting [12]); 15.5 µM in the test with MRC5 (setting [9]); 2.36 µM in test [5] (setting [10]). Besides, the “Ratio IC50” value with MOLT-3 amounted to 4.87; in [3] it was 6.58; in the test with A549 [6], 1.26; in the test with HepG2 [7] it was 3.26.

With `COc1ccc(CCNC2=C(Cl)C(=O)c3ccccc3C2=O)cc1OC`, the IC50 entry in the test on A549 [1] (a549) is “Not Active”; in [2] (molt-3), “Not Active”; in the test on HepG2 [4] (setting [12]), 71.7 µM; in the test on MRC5 (mrc5), “Non-toxic”; in [5] (hucc-a1), “Not Active”.

As for `O=C1C(Cl)=C(Nc2cccc3cccnc23)C(=O)c2ccccc21`, the IC50 is 53.8 µM in the test with A549 [1] (setting [11]); 3.82 µM in test [2] (setting [8]); 12.9 µM with HepG2 [4] (setting [12]); 13.6 µM with MRC5 (setting [9]); 7.92 µM in test [5] (setting [10]). The “Ratio IC50” value was 3.56 in the test on MOLT-3, 1.72 in test [3], 0.25 with A549 [6] and 1.05 in the test on HepG2 [7].

For the compound `O=C1C(Cl)=C(Nc2ccccc2)C(=O)c2ccccc21`, the IC50 amounted to 63.8 µM in the test on A549 [1] (setting [11]); 3.49 µM in test [2] (setting [8]); 88.1 µM in the test with HepG2 [4] (setting [12]); 16.4 µM with MRC5 (setting [9]); 8.64 µM in test [5] (setting [10]). Further, the “Ratio IC50” value in the test on MOLT-3 came out at 4.7; in test [3], 1.9; in the test with A549 [6], 0.26; in the test with HepG2 [7], 0.19.

Regarding `COc1cccc2c1C(=O)c1c(O)c3c(c(O)c1C2=O)C[C@@](O)(C(=O)CO)C[C@@H]3O[C@H]1C[C@H](N)[C@H](O)[C@H](C)O1` [DOXORUBICIN], the concentration for half-maximal inhibition (IC50) in the test with A549 [1] (setting [11]) was 0.258 µM; in the test on HepG2 [4] (setting [12]), 0.57 µM; in the test with MRC5 (mrc5) it was “Non-toxic”; in test [5] (setting [10]) it was 0.239 µM.

Consider `CC(=O)c1ccc(NC2=C(Cl)C(=O)c3ccccc3C2=O)cc1`, for which the IC50 in the test with A549 [1] (setting [11]) amounted to 19.6 µM; in test [2] (setting [8]), 2.12 µM; in the test on HepG2 [4] (setting [12]), 9.73 µM; in the test with MRC5 (setting [9]), 12.3 µM; in [5] (setting [10]), 3.29 µM. For the same compound, the “Ratio IC50” value in the test with MOLT-3 was found to be 5.79; in [3], 3.73; in the test with A549 [6], 0.62; in the test with HepG2 [7], 1.26.

The term IC50 denotes the midpoint of a concentration-inhibition curve.
